Results on 4 molecules are retold here after ChEMBL document CHEMBL1126770, “2,5-Dimethoxy congeners of (+)-and (-)-3-(3-hydroxyphenyl)-N-n- propylpiperidine” (1993).

Assay [1] has as its system Rattus norvegicus. Description: DA2 antagonist activity was tested by its ability to decrease the heart rate in anesthetized rat at 100 ug/kg. In kind it is functional. An outline of the steps:
(§1)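 Urethane-anaesthetised (900 mg/kg ip) Sprague-Dawley rats received iv cumulative doses via the femoral vein, at 0.48 log10 steps once responses had been stable ≥5 min. Heart rate came from a cardiotachometer triggered by the femoral arterial pulse, as decrease in beats/min. n = 3 rats per compound; mean ± SD.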

Assay [2] relates to Rattus norvegicus. The experiment in a line: DA2 antagonist activity was tested by the duration of onset of action of cardiovascular response at 30 ug/kg. In kind it is functional, Heart. An outline of the steps:
(§2)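 In anaesthetised Sprague-Dawley rats (urethane 900 mg/kg ip), cumulative iv doses at 0.48 log10 intervals were given via the femoral vein after ≥5 min of stable responses. Duration of hypotension and bradycardia (min) was taken from femoral arterial pressure and pulse-triggered heart rate recordings. Three rats per compound; mean ± SD.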

The subject of assay [3] is Rattus norvegicus. Description: DA2 antagonist activity was tested by its ability to decrease the arterial pressure in anesthetized rat at 10 ug/kg. The format is functional, Artery. An outline of the steps: (§3)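 Sprague-Dawley rats under urethane anaesthesia (900 mg/kg ip), with a femoral vein cannula for drug. Compound given iv as cumulative doses spaced 0.48 log10 units apart, each after responses had been stable ≥5 min. Mean arterial pressure was recorded from the femoral artery via a transducer, as decrease in mmHg. Three rats per compound; mean ± SD.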

The subject of assay [4] is Rattus norvegicus. The experiment in a line: DA2 antagonist activity was tested by the duration of onset of action of cardiovascular response at 100 ug/kg. The format is functional, Heart. In short, it runs like this: as §2
Assay [5] relates to Rattus norvegicus. Description: DA2 antagonist activity was tested by its ability to decrease the arterial pressure in anesthetized rat at 30 ug/kg. In kind it is functional, Artery. An outline of the steps:
as §3

The test system of assay [6] is Rattus norvegicus. Description: DA2 antagonist activity was tested by its ability to decrease the heart rate in anesthetized rat at 30 ug/kg. The format is functional. An outline of the steps: as §1
Assay [7] has as its system Rattus norvegicus. Description: DA2 antagonist activity was tested by its ability to decrease the arterial pressure in anesthetized rat at 100 ug/kg. In kind it is functional, Artery. In short, it runs like this:
as §3

In assay [8] the test system is Rattus norvegicus. Description: DA2 antagonist activity was tested by its ability to decrease the heart rate in anesthetized rat at 10 ug/kg. In kind it is functional. In short, it runs like this:
as §1

In assay [9] the test system is Rattus norvegicus. The experiment in a line: DA2 antagonist activity was tested by the duration of onset of action of cardiovascular response at 10 ug/kg. In kind it is functional, Heart. In short, it runs like this:
as §2

Assay [10] has as its system Rattus norvegicus. Description: DA2 antagonist activity was tested by its to decrease the heart rate in anesthetized rat at 3000 ug/kg. In kind it is functional. An outline of the steps: as §1
Assay [11] has as its system Rattus norvegicus. Description: DA2 antagonist activity was tested by the duration of onset of action of cardiovascular response at 300 ug/kg. In kind it is functional, Heart. In short, it runs like this:
as §2

Assay [12] has as its system Rattus norvegicus. The experiment in a line: DA2 antagonist activity was tested by its to decrease the heart rate in anesthetized rat at 1000 ug/kg. The format is functional. An outline of the steps: as §1
In assay [13] the test system is Rattus norvegicus. The experiment in a line: DA2 antagonist activity was tested by its to decrease the heart rate in anesthetized rat at 300 ug/kg. The format is functional. An outline of the steps:
as §1

The subject of assay [14] is Rattus norvegicus. Description: DA2 antagonist activity was tested by the duration of onset of action of cardiovascular response at 3000 ug/kg. The format is functional, Heart. In short, it runs like this: as §2
Assay [15] deals with Rattus norvegicus. The experiment in a line: DA2 antagonist activity was tested by the duration of onset of action of cardiovascular response at 1000 ug/kg. The format is functional, Heart. An outline of the steps: as §2
Assay [16] concerns Rattus norvegicus. Description: DA2 antagonist activity was tested by its ability to decrease the arterial pressure in anesthetized rat at 300 ug/kg. The format is functional, Artery. In short, it runs like this: as §3
For assay [17], the system named is Rattus norvegicus. The experiment in a line: DA2 antagonist activity was tested by its ability to decrease the arterial pressure in anesthetized rat at 3000 ug/kg. The format is functional, Artery. In short, it runs like this: as §3
The test system of assay [18] is Rattus norvegicus. Description: DA2 antagonist activity was tested by the duration of onset of action of cardiovascular response at 1000 ug/kg; Insufficient sample for statistical treatment. The format is functional, Heart.
Assay [19] deals with Rattus norvegicus. Description: DA2 antagonist activity was tested by its ability to decrease the heart rate in anesthetized rat at 1000 ug/kg. The format is functional. An outline of the steps: as §1
For assay [20], the system named is Rattus norvegicus. The experiment in a line: DA2 antagonist activity was tested by its ability to decrease the heart rate in anesthetized rat at 300 ug/kg. In kind it is functional. An outline of the steps: as §1
Assay [21] has as its system Rattus norvegicus. The experiment in a line: DA2 antagonist activity was tested by its ability to decrease the arterial pressure in anesthetized rat at […] ug/kg. In kind it is functional, Artery. In short, it runs like this:
as §3

Assay [22] deals with Rattus norvegicus. The experiment in a line: DA2 antagonist activity was tested by its ability to decrease the heart rate in anesthetized rat at 3000 ug/kg. The format is functional. In short, it runs like this:
as §1

Regarding `CCCN1CCC[C@H](c2cccc(O)c2)C1`, the “Decrease in heart rate” value in the assay on Rattus norvegicus [1] was 44 beats min-1; in the assay on Rattus norvegicus [6] it was 37 beats min-1; with Rattus norvegicus [8] it was 13 beats min-1. Besides, the Duration of action was 10 min in the assay with Rattus norvegicus [2], 14 min with Rattus norvegicus [4] and 6 min in the assay with Rattus norvegicus [9]. In addition, the Decrease in pressure in the assay with Rattus norvegicus [3] is listed as 5 mmHg; with Rattus norvegicus [5], 16 mmHg; in the assay on Rattus norvegicus [7], 23 mmHg.

On to `CCCN1CCCC(c2cc(OC)ccc2OC)C1` (racemic), for which the “Decrease in heart rate” value in the assay with Rattus norvegicus [10] worked out at 45 beats min-1; in the assay on Rattus norvegicus [12], 35 beats min-1; in the assay with Rattus norvegicus [13], 17 beats min-1. Besides, the Duration of action with Rattus norvegicus [11] is recorded as 5 min; in the assay with Rattus norvegicus [14] it was 13 min; in the assay with Rattus norvegicus [15], 8 min. For the same molecule, the Decrease in pressure in the assay on Rattus norvegicus [16] was 10 mmHg; in the assay with Rattus norvegicus [17], 23 mmHg.

For `CCCN1CCCC(c2cc(OC)ccc2OC)C1` (single isomer, unassigned; (+)), the Duration of action with Rattus norvegicus [18] was 18 min. In addition, the “Decrease in heart rate” value in the assay on Rattus norvegicus [19] is reported as 30 beats min-1.

For `CCCN1CCCC(c2cc(OC)ccc2OC)C1` (single isomer, unassigned; (-)), the results for the Duration of action with Rattus norvegicus [11], in the assay with Rattus norvegicus [14] and in the assay with Rattus norvegicus [15] were 2 min, 10 min and 5 min, respectively. Moreover, the “Decrease in heart rate” value with Rattus norvegicus [20] turned out to be 10 beats min-1; with Rattus norvegicus [22] it was 45 beats min-1; in the assay with Rattus norvegicus [19] it was 40 beats min-1. The values for the Decrease in pressure in the assay on Rattus norvegicus [21] and in the assay on Rattus norvegicus [16] were 27 mmHg and 15 mmHg, respectively.
